An excerpt weighted towards active compounds, which were near 2.1% of everything screened.
STEP block = blocks human striatal-enriched tyrosine phosphatase. recombinant STEP, OMFP fluorogenic substrate, fluorescence. inhibition, % at 20 µM. 360,000 compounds, 0.25% hits;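 active = inhibition at 20 µM, scaled per plate between control wells, above about 37%, limit read from the data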;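 also: 0% = DMSO with enzyme and substrate and 100% = substrate only without enzyme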
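Also added – OMFP at 25 µM · Test system – STEP tyrosine phosphatase · Technique – FITC-channel fluorescence of OMFP product · Schedule – 20 min at room temperature, dark · Evaluation – control-normalized % inhibition with plate pattern correction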
GRK2 inh = inhibitors of human GRK2 displacing RNA aptamer. bead flow cytometry, FAM-aptamer displacement from GRK2. inhibition of aptamer binding, % at 10 µM. P25098. 330,000 compounds, 0.59% hits;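 active = inhibition of aptamer binding above 40%, roughly 3 SD of noise, on plates passing a quality check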;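 also: median bead fluorescence of bound FAM aptamer so fluorescent compounds give negative values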
DNMT1 block = blocks human DNA methyltransferase DNMT1; inhibition (reported as % activation of signal), % at 10 µM; DNMT1 molecular beacon, Hinp1I cleavage, fluorescence; 360,000 compounds, 0.83% hits; P26358; in the data active = inhibition above about 50%
Scp1 inh = Scp-1 (human) phosphatase inhibition. Q9GZU7. Recombinant Scp1, phosphopeptide, malachite green phosphate absorbance. inhibition, % at 20 µM. 340,000 compounds, 0.88% hits. AID 493091;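 active = inhibition above about 50% at 20 µM, limit read from the data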;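 also: plate controls were DMSO wells with enzyme for no effect and wells lacking enzyme for full effect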
Target sequence (Q9GZU7 76-261 limits assumed): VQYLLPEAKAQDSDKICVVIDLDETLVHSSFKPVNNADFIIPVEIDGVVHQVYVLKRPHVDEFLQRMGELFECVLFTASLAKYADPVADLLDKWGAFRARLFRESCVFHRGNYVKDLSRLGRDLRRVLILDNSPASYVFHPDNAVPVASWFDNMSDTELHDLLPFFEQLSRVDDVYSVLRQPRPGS
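Material: truncated SCP-1 phosphatase (76-261aa) / Buffer or medium: 50 mM Tris acetate pH 5.5, 0.005% Tween-20, 10 mM MgCl2 / Compound dosing: one concentration, 20 µM, with 1.0% DMSO / Incubation: 45 min room-temperature reaction, 5 min colour, 30 min stabiliser / Detection: colorimetric free-phosphate detection, absorbance 630 nm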
LMPTP block = LMPTP (human) inhibition. P24666. recombinant LMPTP-A, OMFP fluorogenic substrate, fluorescence intensity. inhibition, % at 20 µM. 360,000 compounds, 0.22% hits. AID 651560;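 active = compounds that cut the enzyme signal by at least half of the control window in the single-dose screen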;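 also: plate controls were DMSO wells with enzyme plus substrate for no effect and substrate without enzyme for full effect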
Target sequence (P24666 whole entry, looked up): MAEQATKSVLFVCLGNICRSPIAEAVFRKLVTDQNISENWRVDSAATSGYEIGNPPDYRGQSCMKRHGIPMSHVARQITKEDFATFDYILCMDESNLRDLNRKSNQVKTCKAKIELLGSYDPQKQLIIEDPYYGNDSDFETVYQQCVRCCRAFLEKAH
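Test system – LMPTP-A enzyme · Amount – LMPTP-A at 0.625 nM final in the reaction · Buffer or medium – Bis-Tris pH 6.0, DTT, detergent · Reagent – OMFP 400 µM · Doses – single 20 µM dose · Schedule – reaction 50 min, room temperature, dark · Detection – fluorescence intensity of OMFP turnover product · Evaluation – percent inhibition versus substrate-only and uninhibited controls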
SUMO1 PPI mod = modulators of human SUMO1-mediated protein-protein interactions | P63165 | SUMO1 binding to a labelled peptide, TR-FRET, 1 h | inhibition, % at 20 µM | 360,000 compounds, 0.33% hits; in the data active = inhibition above about 37%
Target sequence (P63165 whole entry, looked up): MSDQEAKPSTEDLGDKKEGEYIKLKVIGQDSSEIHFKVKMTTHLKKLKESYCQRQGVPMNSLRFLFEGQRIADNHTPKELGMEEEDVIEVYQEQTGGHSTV
Scp1 confirm = confirmation of human Scp-1 phosphatase inhibitors | inhibition, % at 20 µM | recombinant SCP-1 catalytic domain, phosphate release, malachite green absorbance | 2,500 compounds, 61% hits | shares compounds with Scp1 inh;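 also: plate controls were DMSO with enzyme for no effect and buffer wells lacking enzyme for full effect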
Scp-1 MG ctr = interferes with malachite green readout, flagging false Scp-1 hits. apparent inhibition (interference), % at 20 µM. shares compounds with Scp1 inh. Colorimetric interference counterscreen, malachite green absorbance 630 nm. 2,500 tested, under 10 active;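 also: compounds added after enzyme reaction finished so only phosphate colour detection is probed; plate controls were DMSO wells with completed Scp-1 reaction for no effect and substrate wells lacking enzyme for full effect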
Scp1 DSF = binds human Scp-1, shifting its melting temperature; Recombinant SCP1, Sypro Orange thermal shift Tm; thermal shift relative to vanadate control, % at 40 µM; AID 540329; shares compounds with Scp1 inh; 1,500 compounds, 25% hits;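 active = substances whose mean melting-temperature shift, as a percentage of the reference inhibitor's shift, reaches about 5.3%, limit read from the data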;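 also: 0% = Tm of DMSO wells and 100% = Tm with sodium orthovanadate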
Numbers without * were called inactive; / = not tested or not shown.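 The calls were made as follows, unless noted: active = inhibition of at least 30% at 20 µM; inactive = the rest.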

SMILES | STEP block | GRK2 inh | DNMT1 block | Scp1 inh | LMPTP block | SUMO1 PPI mod | Scp1 confirm | Scp-1 MG ctr | Scp1 DSF
C[N+]12CCCCC1[C@@H](CO)CCC2 (stereo not given in full) | 1 | 1 | 1 | 55* | 0 | -5 | 4 | -8 | /
O=C(Nc1nccs1)c1cnc2sccn2c1=O | 2 | / | 12 | / | -1 | 5 | / | / | /
NC(=O)c1cc(S(=O)(=O)NCc2ccc(Br)cc2)cs1 | -1 | 0 | 1 | -6 | -1 | 0 | -13 | -16 | /
O=C(O)c1c[nH]c2c([N+](=O)[O-])cccc2c1=O | 8 | / | 20 | 83* | 3 | -9 | 53* | -11 | -12
C[N+]1(C)CCC(=C2c3ccccc3CC(=O)c3sccc32)CC1 | 5 | 1 | 2 | 97* | 0 | 12 | 3 | -3 | /
Cc1ccc(CCNC(=O)CCNS(=O)(=O)c2ccc3c(c2)oc(=O)n3C)cc1 | -2 | 0 | 2 | -2 | -1 | 2 | -3 | -1 | /
COc1ccccc1C(=O)NNC(=O)C12CC3CC(CC(C3)C1)C2 | 1 | 0 | -1 | -3 | -1 | 4 | / | / | /
COC(=O)Cn1c2[n+](c3ccccc31)CC(O)CS2 (stereo not given) | 0 | 0 | 1 | -8 | -3 | 1 | / | / | /
COC(=O)[C@H](CC(C)C)N1Cc2cc(OC)cc(OC)c2-c2ccccc2S1(=O)=O | 0 | 2 | 2 | 98* | 0 | 14 | 50* | -26 | -4
COc1ccc(OC)c(CN2C(=O)CSCC2(C)C(=O)Nc2c(C)cccc2C)c1 (stereo not given) | / | / | / | / | -1 | 1 | / | / | /
C[C@H]1CN([C@@H](C)CO)C(=O)c2cc(Br)cnc2O[C@H]1CN(C)Cc1ccccc1C(=O)O | 1 | / | 7 | / | -2 | 4 | / | / | /
CC(C)[Si]1(C(C)C)OCC2OC(n3cnc4c(N)ncnc43)C(N)C2O[Si](C(C)C)(C(C)C)O1 (stereo not given) | 1 | / | -13 | -8 | 0 | 0 | / | / | /
CN(C)C(=O)CCc1ccc2c3c([nH]c2c1)[C@]1(C)[C@@H](C(=O)N2CCCCC2)C[C@H](CC(=O)NC(C)(C)C)C(=O)N1CC3 | -4 | 0 | 0 | 8 | -2 | -1 | / | / | /
COc1ccc(/C=C2\SC(=S)N(CCC(=O)Nc3ccc(C(=O)O)cc3)C2=O)cc1 | 95* | 2 | 0 | 87* | 90* | -19 | 69* | -14 | 21*
Cc1sc2nc(CSCC(=O)NC3(C#N)CCCCC3)[nH]c(=O)c2c1C | -1 | 3 | 1 | -5 | 0 | 3 | / | / | /
Cc1ccc(NC(=O)CSc2nc(-c3ccco3)nc3cc(=O)[nH]n23)c(Cl)c1 | 9 | 5 | 33 | 71* | 4 | 11 | 48* | -15 | -2
COc1ccc(CC(=O)N(Cc2ccccc2)C(C)C)cc1 | 1 | 2 | 0 | -8 | 0 | 1 | / | / | /
CC(=O)Nc1cc(NC(C)=O)cc(C(=O)N2CCCC3CCCCC32)c1 (stereo not given) | 38 | 34 | 39 | 61* | 12 | 17 | 54* | -1 | 5.7*
Cc1ccc(C(=O)N/C(=C\c2ccco2)C(=O)NCCN2CCOCC2)cc1 | -1 | 3 | 0 | 75* | -2 | -4 | -18 | -16 | /
COc1ccccc1/C=c1\sc2nc(-c3ccccc3OC)nn2c1=O | 8 | 0 | -17 | -7 | 0 | -1 | / | / | /
CN(C)CCCN(C(=O)c1ccc(S(=O)(=O)N2CCOCC2)cc1)c1nc2cc3c(cc2s1)OCO3 | -2 | 0 | -2 | -5 | -4 | -7 | / | / | /
Cc1ccc(-n2nnc3c(=O)n(CC(=O)NCc4ccccc4)cnc32)cc1 | 33 | 0 | 26 | 93* | 28 | 24 | 86* | -2 | -10
CC[C@]1(C(=O)OC)[C@H]2C(=O)N(Cc3ccccc3)C(=O)[C@H]2[C@H]2CN=C(SCC3CC3)N21 | 1 | 0 | 3 | 54* | -2 | 2 | -2 | -19 | /
NC(=O)CCC(NS(=O)(=O)c1ccc(Cl)cc1)C(=O)NCc1ccc(Cl)cc1 (stereo not given) | -1 | 2 | 7 | -9 | -2 | 7 | -13 | -16 | /
O=C(Nc1cccc(S(=O)(=O)NC2=NCCCCC2)c1)C1COc2ccccc2O1 (stereo not given) | 7 | 5 | 31 | 50* | 22 | -3 | 65* | -8 | -11
SMILES | STEP block | GRK2 inh | DNMT1 block | Scp1 inh | LMPTP block | SUMO1 PPI mod | Scp1 confirm | Scp-1 MG ctr | Scp1 DSF
Cc1cccnc1NC(=O)CNC(=O)C1CCCCC1 | -4 | 0 | 4 | -9 | -9 | -8 | / | / | /
Cc1ccc2nsnc2c1S(=O)(=O)Nc1cccc2nsnc12 | 2 | 0 | 0 | -3 | 1 | -5 | / | / | /
CCCCN(CCCC)S(=O)(=O)c1ccc(NC(=O)Cc2cccs2)cc1 | 2 | 5 | 25 | 54* | 5 | -2 | 58* | -17 | 7.6*
CC(=O)Nc1cc(-c2ccc(C(=O)N3CCOCC3)cc2)cn2c(-c3ccc(S(C)(=O)=O)cc3)cnc12 | -3 | / | -3 | / | 3 | -29 | / | / | /
O=C(Nc1ccccc1F)c1cc(-c2ccco2)nc2ccccc12 | 17 | 13 | 40 | 68* | 6 | 0 | 51* | -17 | -6
O=C(Nc1cccnc1Cl)c1ccc(=O)oc1 | 1 | 22 | 35 | 53* | 0 | -4 | 43* | -4 | 6.5*
CC(/C=C/c1ccco1)=N\NC(=O)c1cc(C)[nH]n1 | -2 | 4 | -15 | 52* | 0 | 4 | 24 | -8 | /
O=C(N/N=C/c1sc(=O)n(Cc2ccc(Br)cc2)c1Cl)c1ccco1 | 96* | 0 | 31 | 103* | 69* | 45* | 84* | -9 | 5.3*
COc1cc(NC(=O)CCN2CCN(c3ccccc3OC)CC2)cc(OC)c1 | 1 | / | -3 | / | -1 | 0 | / | / | /
O=C(CS(=O)(=O)c1ccccc1)Nc1ccc(Cl)cn1 | 3 | 0 | 1 | 1 | 0 | 1 | / | / | /

Bioassay records: PubChem, several laboratories
